Data: ChEMBL document CHEMBL3244336, “Antitumor agents. 1. 1,4-Bis[(aminoalkyl)amino]-9,10-anthracenediones” (J Med Chem, 1979)
The source made the active and inactive calls.

Columns and labels:
P388 [1] = assay: Antitumor activity against mouse P388 cells allografted in mouse assessed as increase of median life span at 50 mg/kg, ip on day 1, 5 and 9 measured up to 60 days relative to control; assay type: functional; conditions: route intraperitoneal
How it was run: (§1)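 BDF1 or CDF1 mice inoculated ip with ascitic P388 leukemia cells. Dosing ip on days 1, 5 and 9. Deaths recorded for 60 days; % increase in median life span over controls. "Cures" are survivors/total at 60 days.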

P388 [2] = assay: Antitumor activity against mouse P388 cells allografted in mouse assessed as disease cure at 50 mg/kg, ip on day 1, 5 and 9 measured up to 60 days; assay type: functional, organism-based; design: dose 50 mg/kg
How it was run: (§2)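 BDF1 or CDF1 mice inoculated ip with ascitic P388 leukemia cells, dosed ip on days 1, 5 and 9. Deaths recorded for 60 days; "cures" taken as number of survivors/total at 60 days.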

B16 [3] = assay: Antitumor activity against mouse B16 cells allografted in BDF1 mouse assessed as increase of median life span at 25 mg/kg, ip on day 1 to 9 measured up to 80 days relative to control; assay type: functional; conditions: route intraperitoneal
How it was run: (§3)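 BDF1 mice implanted ip with a homogenate from 0.05 g of B16 tumor. Test agent given ip on days 1-9. Deaths recorded for 80 days. Result is % increase in median life span over untreated controls. "Cures" are survivors/total at 80 days.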

B16 [4] = assay: Antitumor activity against mouse B16 cells allografted in BDF1 mouse assessed as disease cure at 25 mg/kg, ip on day 1 to 9 measured up to 80 days; assay type: functional, organism-based; design: dose 25 mg/kg
How it was run: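 BDF1 mice implanted ip with homogenate from 0.05 g of B16 tumor, then dosed ip on days 1-9. Deaths recorded for 80 days; "cures" scored as survivors/total at 80 days.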

P388 [5] = assay: Antitumor activity against mouse P388 cells allografted in mouse assessed as increase of median life span at 300 mg/kg, ip on day 1, 5 and 9 measured up to 60 days relative to control; assay type: functional; conditions: route intraperitoneal; how it was run: as §1
P388 [6] = assay: Antitumor activity against mouse P388 cells allografted in mouse assessed as disease cure at 300 mg/kg, ip on day 1, 5 and 9 measured up to 60 days; assay type: functional, organism-based; design: dose 300 mg/kg; how it was run: as §2
B16 [7] = assay: Antitumor activity against mouse B16 cells allografted in BDF1 mouse assessed as increase of median life span at 6.2 mg/kg, ip on day 1 to 9 measured up to 80 days relative to control; assay type: functional; conditions: route intraperitoneal; how it was run: as §3
P388 [8] = assay: Antitumor activity against mouse P388 cells allografted in mouse assessed as increase of median life span at 12.5 mg/kg, ip on day 1, 5 and 9 measured up to 60 days relative to control; assay type: functional; conditions: route intraperitoneal; how it was run: as §1
P388 [9] = assay: Antitumor activity against mouse P388 cells allografted in ip dosed mouse assessed as minimum effective dose administered as single dose; assay type: functional; conditions: read-out: MED
How it was run: (§4)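 Drug given ip to P388 tumor-bearing mice, either once as a single dose or once each 4 days for three injections. Minimum effective dose defined as the dose giving 40% increase in life span over control, read from regression lines of log dose-response data.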

P388 [10] = assay: Antitumor activity against mouse P388 cells allografted in mouse assessed as increase of median life span at 5 mg/kg, ip on day 1, 5 and 9 measured up to 60 days relative to control; assay type: functional; conditions: route intraperitoneal; how it was run: as §1
B16 [11] = assay: Antitumor activity against mouse B16 cells allografted in BDF1 mouse assessed as increase of median life span at 0.8 mg/kg, ip on day 1 to 9 measured up to 80 days relative to control; assay type: functional; conditions: route intraperitoneal; how it was run: as §3
P388 [12] = assay: Antitumor activity against mouse P388 cells allografted in ip dosed mouse assessed as minimum effective dose administered as once each 4 days for 3 total injection; assay type: functional; conditions: 96 h, read-out: MED; how it was run: as §4
[13] = Toxicity in […] assessed as maximum tolerated dose administered as single dose; assay type: organism-based, P388; conditions: mouse, in vivo, ip
[14] = Toxicity in […] assessed as maximum tolerated dose administered as once each 4 days for 3 total injection; assay type: organism-based, P388; conditions: mouse, in vivo, ip
P388 [15] = assay: Antitumor activity against mouse P388 cells allografted in mouse assessed as increase of median life span at 200 mg/kg, ip on day 1, 5 and 9 measured up to 60 days relative to control; assay type: functional; conditions: route intraperitoneal; how it was run: as §1
B16 [16] = assay: Antitumor activity against mouse B16 cells allografted in BDF1 mouse assessed as increase of median life span at 100 mg/kg, ip on day 1 to 9 measured up to 80 days relative to control; assay type: functional; conditions: route intraperitoneal; how it was run: as §3
P388 [17] = assay: Antitumor activity against mouse P388 cells allografted in mouse assessed as increase of median life span at 1.6 mg/kg, ip on day 1, 5 and 9 measured up to 60 days relative to control; assay type: functional; conditions: route intraperitoneal; how it was run: as §1
P388 [18] = assay: Antitumor activity against mouse P388 cells allografted in ip dosed mouse assessed as dose providing 40% increase in life span administered as once each 4 days for 3 total injection; assay type: functional
How it was run: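 P388 tumor-bearing mice dosed ip, either once as a single dose or once every 4 days for three injections. It was read from regression lines of log dose-response data.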

[19] = Therapeutic index, ratio of MTD for mouse P388 cells allografted ip dosed mouse to MED for mouse P388 cells allografted in ip dosed mouse administered as single dose; assay type: organism-based; conditions: in vivo, read-out: TI
How it was run: (§5)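 Therapeutic index is MTD/MED for ip dosing, either single or once every 4 days ×3. MTD is the 10% lethal dose in normal mice over 21 days. MED is the dose giving a 40% life-span increase in P388-bearing mice. Both come from log dose-response regression lines.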

[20] = Therapeutic index, ratio of MTD for mouse P388 cells allografted ip dosed mouse to MED for mouse P388 cells allografted in ip dosed mouse administered as once each 4 days for 3 total injection; assay type: organism-based; conditions: in vivo, read-out: TI; how it was run: as §5
L5178Y [21] = assay: Ratio of adriamycin to compound for inhibition of RNA synthesis in mouse L5178Y cells; assay type: functional
L5178Y [22] = assay: Ratio of adriamycin to compound for inhibition of DNA synthesis in mouse L5178Y cells; assay type: functional
B16 [23] = assay: Antitumor activity against mouse B16 cells allografted in BDF1 mouse assessed as increase of median life span at 50 mg/kg, ip on day 1 to 9 measured up to 80 days relative to control; assay type: functional; conditions: route intraperitoneal; how it was run: as §3
P388 [24] = assay: Antitumor activity against mouse P388 cells allografted in mouse assessed as increase of median life span at 3.1 mg/kg, ip on day 1, 5 and 9 measured up to 60 days relative to control; assay type: functional; conditions: route intraperitoneal
How it was run: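 BDF or CDF1 mice injected ip with ascitic leukemia cells, then dosed ip on days 1, 5 and 9. Deaths recorded for 60 days. Read-outs: percent increase in median life span over controls, and "cures" as survivors/total at 60 days.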

## CN(C)CCCNc1ccc(NCCCN(C)C)c2c1C(=O)c1c(O)ccc(O)c1C2=O
P388 [1]
  ILS at 50 mg/kg: 29%
P388 [2]
  Activity: inactive
B16 [3]
  ILS at 25 mg/kg: 25%
B16 [4]
  Activity: inactive

## C[N+](C)(C)CCNc1ccc(NCC[N+](C)(C)C)c2c1C(=O)c1ccccc1C2=O
P388 [5]
  ILS at 300 mg/kg: 0%
P388 [6]
  Activity: inactive

## O=C1c2c(O)ccc(O)c2C(=O)c2c(NCCCNCCO)ccc(NCCCNCCO)c21
P388 [1]
  ILS at 50 mg/kg: 191%
B16 [3]
  ILS at 25 mg/kg: 100%
B16 [4]
  Activity: inactive

## O=C1c2c(O)ccc(O)c2C(=O)c2c(NCCNCCCO)ccc(NCCNCCCO)c21
B16 [7]
  ILS at 6.2 mg/kg: 357%
P388 [8]
  ILS at 12.5 mg/kg: 191%

## COc1cccc2c1C(=O)c1c(O)c3c(c(O)c1C2=O)C[C@@](O)(C(=O)CO)C[C@@H]3O[C@H]1C[C@H](N)[C@H](O)[C@H](C)O1 [DOXORUBICIN]
P388 [9]
  minimal effective dose: 0.35 mg/kg
P388 [10]
  ILS at 5 mg/kg: 159%
B16 [11]
  ILS at 0.8 mg/kg: 275%
P388 [12]
  minimal effective dose: 0.14 mg/kg
[13]
  MTD: 13.1 mg/kg
[14]
  MTD at 96 h: 2.7 mg/kg

## O=C1c2c(O)ccc(O)c2C(=O)c2c(NCCNCCN3CCOCC3)ccc(NCCNCCN3CCOCC3)c21
P388 [15]
  ILS at 200 mg/kg: 136%
B16 [16]
  ILS at 100 mg/kg: 233%

## CN(C)CCNc1ccc(NCCN(C)C)c2c1C(=O)c1ccc(O)c(O)c1C2=O
P388 [1]
  ILS at 50 mg/kg: 57%
P388 [2]
  Activity: inactive
B16 [3]
  ILS at 25 mg/kg: 60%

## Cl.Cl.O=C1c2c(O)ccc(O)c2C(=O)c2c(NCCNCCO)ccc(NCCNCCO)c21 [MITOXANTRONE HYDROCHLORIDE]
P388 [9]
  minimal effective dose: 0.15 mg/kg
B16 [11]
  ILS at 0.8 mg/kg: > 272%
P388 [17]
  ILS at 1.6 mg/kg: > 500%
P388 [12]
  minimal effective dose: 0.023 mg/kg
[13]
  MTD: 4.2 mg/kg
[14]
  MTD at 96 h: 3.4 mg/kg
P388 [18]
  Activity: 300 mg/kg
[19]
  selectivity ratio: 28
[20]
  selectivity ratio at 96 h: 148
L5178Y [21]
  Ratio: 7
L5178Y [22]
  Ratio: 4

## O=C1c2ccccc2C(=O)c2c(NCCN(CCO)CCO)ccc(NCCN(CCO)CCO)c21
P388 [5]
  ILS at 300 mg/kg: 73%
P388 [6]
  Activity: inactive
B16 [23]
  ILS at 50 mg/kg: 88%

## NCCNc1ccc(NCCN)c2c1C(=O)c1c(O)ccc(O)c1C2=O
P388 [24]
  ILS at 3.1 mg/kg: 173%
